Laboratory results from ChEMBL document CHEMBL4689842, “EUbOPEN Chemogenomics Library wave 1” (2021).

Test system: HEK-293T
Test: Multiplex assay against HEK293T;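 for Population Tubulin-Different-Phenotype (%): share of the cells with healthy nuclei that show this phenotype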
Type: toxicity, cell-based
Details: human
How it was run: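 At seeding, live cells were stained with Hoechst33342, BioTracker Green Microtubule Cytoskeleton Dye, MitoTracker Red and Annexin V Alexa Fluor 680. After compound addition they were imaged on a CQ1 microscope at 37°C and 5% CO2, and CellPathfinder machine-learning gating sorted them into Hoechst high-intensity objects or normal cells, with normal cells further split into healthy, pyknosed or fragmented nuclei and pyknosed cells into mitotic or apoptotic. Tubulin, mitochondrial-mass and membrane-permeability phenotypes are given as per cents of cells with healthy nuclei.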

[1] = 12 h, 1 µM, compound concentration 1 uM, replicate 1
[2] = 12 h, 1 µM, compound concentration 1 uM, replicate 2
[3] = 12 h, 10 µM, compound concentration 10 uM, replicate 1
[4] = 12 h, 10 µM, compound concentration 10 uM, replicate 2
[5] = 24 h, 1 µM, compound concentration 1 uM, replicate 1
[6] = 24 h, 1 µM, compound concentration 1 uM, replicate 2
[7] = 24 h, 10 µM, compound concentration 10 uM, replicate 1
[8] = 24 h, 10 µM, compound concentration 10 uM, replicate 2
[9] = 48 h, 1 µM, compound concentration 1 uM, replicate 1
[10] = 48 h, 1 µM, compound concentration 1 uM, replicate 2
[11] = 48 h, 10 µM, compound concentration 10 uM, replicate 1
[12] = 48 h, 10 µM, compound concentration 10 uM, replicate 2

Oc1cccc(-c2nc(N3CCOCC3)c3oc4ncccc4c3n2)c1 [PI-103]
Population Apoptotic (%) [1]: 58%
Population Fragmented Nuclei (%) [1]: 6%
Population Healthy Nuclei (%) [1]: 16%
Population Hoechst High Intensity Objects (%) [1]: 21%
Population Membrane Permeable-Phenotype (%) [1]: 2%
Population Mitochondria Different-Phenotype (%) [1]: 85%
Population Mitotic Cells (%) [1]: 41%
Population Normal (%) [1]: 78%
Population Pyknosed Nuclei (%) [1]: 77%
Population Tubulin-Different-Phenotype (%) [1]: 82%
Total Cell Count [1]: 269
Population Apoptotic (%) [2]: 51%
Population Fragmented Nuclei (%) [2]: 10%
Population Healthy Nuclei (%) [2]: 13%
Population Hoechst High Intensity Objects (%) [2]: 14%
Population Membrane Permeable-Phenotype (%) [2]: 10%
Population Mitochondria Different-Phenotype (%) [2]: 68%
Population Mitotic Cells (%) [2]: 48%
Population Normal (%) [2]: 85%
Population Pyknosed Nuclei (%) [2]: 76%
Population Tubulin-Different-Phenotype (%) [2]: 63%
Total Cell Count [2]: 161
Population Apoptotic (%) [3]: 72%
Population Fragmented Nuclei (%) [3]: 14%
Population Healthy Nuclei (%) [3]: 8%
Population Hoechst High Intensity Objects (%) [3]: 18%
Population Membrane Permeable-Phenotype (%) [3]: 11%
Population Mitochondria Different-Phenotype (%) [3]: 94%
Population Mitotic Cells (%) [3]: 27%
Population Normal (%) [3]: 81%
Population Pyknosed Nuclei (%) [3]: 77%
Population Tubulin-Different-Phenotype (%) [3]: 94%
Total Cell Count [3]: 269
Population Apoptotic (%) [4]: 64%
Population Fragmented Nuclei (%) [4]: 7%
Population Healthy Nuclei (%) [4]: 6%
Population Hoechst High Intensity Objects (%) [4]: 6%
Population Membrane Permeable-Phenotype (%) [4]: 27%
Population Mitochondria Different-Phenotype (%) [4]: 54%
Population Mitotic Cells (%) [4]: 35%
Population Normal (%) [4]: 93%
Population Pyknosed Nuclei (%) [4]: 85%
Population Tubulin-Different-Phenotype (%) [4]: 72%
Total Cell Count [4]: 172
Population Apoptotic (%) [5]: 47%
Population Fragmented Nuclei (%) [5]: 13%
Population Healthy Nuclei (%) [5]: 10%
Population Hoechst High Intensity Objects (%) [5]: 22%
Population Mitochondria Different-Phenotype (%) [5]: 78%
Population Mitotic Cells (%) [5]: 52%
Population Normal (%) [5]: 77%
Population Pyknosed Nuclei (%) [5]: 76%
Population Tubulin-Different-Phenotype (%) [5]: 86%
Total Cell Count [5]: 293
Population Apoptotic (%) [6]: 53%
Population Fragmented Nuclei (%) [6]: 9%
Population Healthy Nuclei (%) [6]: 26%
Population Hoechst High Intensity Objects (%) [6]: 15%
Population Membrane Permeable-Phenotype (%) [6]: 13%
Population Mitochondria Different-Phenotype (%) [6]: 59%
Population Mitotic Cells (%) [6]: 46%
Population Normal (%) [6]: 84%
Population Pyknosed Nuclei (%) [6]: 64%
Population Tubulin-Different-Phenotype (%) [6]: 64%
Total Cell Count [6]: 168
Population Apoptotic (%) [7]: 63%
Population Fragmented Nuclei (%) [7]: 18%
Population Healthy Nuclei (%) [7]: 8%
Population Hoechst High Intensity Objects (%) [7]: 17%
Population Membrane Permeable-Phenotype (%) [7]: 10%
Population Mitochondria Different-Phenotype (%) [7]: 100%
Population Mitotic Cells (%) [7]: 36%
Population Normal (%) [7]: 82%
Population Pyknosed Nuclei (%) [7]: 73%
Population Tubulin-Different-Phenotype (%) [7]: 90%
Total Cell Count [7]: 291
Population Apoptotic (%) [8]: 65%
Population Fragmented Nuclei (%) [8]: 11%
Population Healthy Nuclei (%) [8]: 11%
Population Hoechst High Intensity Objects (%) [8]: 16%
Population Membrane Permeable-Phenotype (%) [8]: 23%
Population Mitochondria Different-Phenotype (%) [8]: 70%
Population Mitotic Cells (%) [8]: 34%
Population Normal (%) [8]: 83%
Population Pyknosed Nuclei (%) [8]: 76%
Population Tubulin-Different-Phenotype (%) [8]: 88%
Total Cell Count [8]: 175
Population Apoptotic (%) [9]: 56%
Population Fragmented Nuclei (%) [9]: 23%
Population Healthy Nuclei (%) [9]: 4%
Population Hoechst High Intensity Objects (%) [9]: 22%
Population Membrane Permeable-Phenotype (%) [9]: 9%
Population Mitochondria Different-Phenotype (%) [9]: 72%
Population Mitotic Cells (%) [9]: 43%
Population Normal (%) [9]: 77%
Population Pyknosed Nuclei (%) [9]: 71%
Population Tubulin-Different-Phenotype (%) [9]: 63%
Total Cell Count [9]: 297
Population Apoptotic (%) [10]: 50%
Population Fragmented Nuclei (%) [10]: 12%
Population Healthy Nuclei (%) [10]: 55%
Population Hoechst High Intensity Objects (%) [10]: 14%
Population Membrane Permeable-Phenotype (%) [10]: 7%
Population Mitochondria Different-Phenotype (%) [10]: 63%
Population Mitotic Cells (%) [10]: 50%
Population Normal (%) [10]: 85%
Population Pyknosed Nuclei (%) [10]: 31%
Population Tubulin-Different-Phenotype (%) [10]: 88%
Total Cell Count [10]: 185
Population Apoptotic (%) [11]: 55%
Population Fragmented Nuclei (%) [11]: 29%
Population Healthy Nuclei (%) [11]: 7%
Population Hoechst High Intensity Objects (%) [11]: 17%
Population Membrane Permeable-Phenotype (%) [11]: 0%
Population Mitochondria Different-Phenotype (%) [11]: 94%
Population Mitotic Cells (%) [11]: 44%
Population Normal (%) [11]: 82%
Population Pyknosed Nuclei (%) [11]: 63%
Population Tubulin-Different-Phenotype (%) [11]: 84%
Total Cell Count [11]: 307
Population Apoptotic (%) [12]: 78%
Population Fragmented Nuclei (%) [12]: 10%
Population Healthy Nuclei (%) [12]: 18%
Population Hoechst High Intensity Objects (%) [12]: 22%
Population Membrane Permeable-Phenotype (%) [12]: 8%
Population Mitochondria Different-Phenotype (%) [12]: 80%
Population Mitotic Cells (%) [12]: 21%
Population Normal (%) [12]: 77%
Population Pyknosed Nuclei (%) [12]: 71%
Population Tubulin-Different-Phenotype (%) [12]: 88%
Total Cell Count [12]: 177

CCOC(=O)CCNc1cc(N2CCc3ccccc3CC2)nc(-c2ccccn2)n1
Population Apoptotic (%) [1]: 15%
Population Fragmented Nuclei (%) [1]: 15%
Population Healthy Nuclei (%) [1]: 66%
Population Hoechst High Intensity Objects (%) [1]: 9%
Population Membrane Permeable-Phenotype (%) [1]: 4%
Population Mitochondria Different-Phenotype (%) [1]: 3%
Population Mitotic Cells (%) [1]: 84%
Population Normal (%) [1]: 90%
Population Pyknosed Nuclei (%) [1]: 17%
Population Tubulin-Different-Phenotype (%) [1]: 4%
Total Cell Count [1]: 720
Population Apoptotic (%) [2]: 8%
Population Fragmented Nuclei (%) [2]: 8%
Population Healthy Nuclei (%) [2]: 86%
Population Hoechst High Intensity Objects (%) [2]: 1%
Population Membrane Permeable-Phenotype (%) [2]: 1%
Population Mitochondria Different-Phenotype (%) [2]: 8%
Population Mitotic Cells (%) [2]: 91%
Population Normal (%) [2]: 98%
Population Pyknosed Nuclei (%) [2]: 4%
Population Tubulin-Different-Phenotype (%) [2]: 5%
Total Cell Count [2]: 1753
Population Apoptotic (%) [3]: 22%
Population Fragmented Nuclei (%) [3]: 13%
Population Healthy Nuclei (%) [3]: 54%
Population Hoechst High Intensity Objects (%) [3]: 16%
Population Membrane Permeable-Phenotype (%) [3]: 4%
Population Mitochondria Different-Phenotype (%) [3]: 27%
Population Mitotic Cells (%) [3]: 77%
Population Normal (%) [3]: 83%
Population Pyknosed Nuclei (%) [3]: 32%
Population Tubulin-Different-Phenotype (%) [3]: 31%
Total Cell Count [3]: 622
Population Apoptotic (%) [4]: 26%
Population Fragmented Nuclei (%) [4]: 3%
Population Healthy Nuclei (%) [4]: 87%
Population Hoechst High Intensity Objects (%) [4]: 4%
Population Membrane Permeable-Phenotype (%) [4]: 2%
Population Mitochondria Different-Phenotype (%) [4]: 43%
Population Mitotic Cells (%) [4]: 73%
Population Normal (%) [4]: 95%
Population Pyknosed Nuclei (%) [4]: 8%
Population Tubulin-Different-Phenotype (%) [4]: 56%
Total Cell Count [4]: 1158
Population Apoptotic (%) [5]: 20%
Population Fragmented Nuclei (%) [5]: 12%
Population Healthy Nuclei (%) [5]: 79%
Population Hoechst High Intensity Objects (%) [5]: 4%
Population Mitochondria Different-Phenotype (%) [5]: 2%
Population Mitotic Cells (%) [5]: 79%
Population Normal (%) [5]: 95%
Population Pyknosed Nuclei (%) [5]: 8%
Population Tubulin-Different-Phenotype (%) [5]: 7%
Total Cell Count [5]: 821
Population Apoptotic (%) [6]: 1%
Population Fragmented Nuclei (%) [6]: 23%
Population Healthy Nuclei (%) [6]: 73%
Population Hoechst High Intensity Objects (%) [6]: 2%
Population Membrane Permeable-Phenotype (%) [6]: 5%
Population Mitochondria Different-Phenotype (%) [6]: 1%
Population Mitotic Cells (%) [6]: 98%
Population Normal (%) [6]: 97%
Population Pyknosed Nuclei (%) [6]: 2%
Population Tubulin-Different-Phenotype (%) [6]: 6%
Total Cell Count [6]: 2917
Population Apoptotic (%) [7]: 40%
Population Fragmented Nuclei (%) [7]: 14%
Population Healthy Nuclei (%) [7]: 46%
Population Hoechst High Intensity Objects (%) [7]: 18%
Population Membrane Permeable-Phenotype (%) [7]: 4%
Population Mitochondria Different-Phenotype (%) [7]: 54%
Population Mitotic Cells (%) [7]: 59%
Population Normal (%) [7]: 81%
Population Pyknosed Nuclei (%) [7]: 38%
Population Tubulin-Different-Phenotype (%) [7]: 47%
Total Cell Count [7]: 535
Population Apoptotic (%) [8]: 29%
Population Fragmented Nuclei (%) [8]: 4%
Population Healthy Nuclei (%) [8]: 83%
Population Hoechst High Intensity Objects (%) [8]: 8%
Population Membrane Permeable-Phenotype (%) [8]: 2%
Population Mitochondria Different-Phenotype (%) [8]: 50%
Population Mitotic Cells (%) [8]: 70%
Population Normal (%) [8]: 91%
Population Pyknosed Nuclei (%) [8]: 12%
Population Tubulin-Different-Phenotype (%) [8]: 65%
Total Cell Count [8]: 1034
